Assay results taken from ChEMBL document CHEMBL6092133, “Enhancing the therapeutic window for Spectinamide anti-tuberculosis Agents: Synthesis, Evaluation, and activation of phosphate prodrug 3408” (Bioorg Med Chem Lett, 2024).

What was measured:
[1] = test system: Mycobacterium tuberculosis; experiment: (§1) Antibacterial activity against Mycobacterium tuberculosis Erdman harboring pFCA-LuxAB plasmid infected in female BALB/c mouse model assessed as log reduction in bacterial burden in lung at 400 mg/kg, SC administered once daily for 12 days starting from day 7 and measured 3 days post last treatment relative to untreated control; assay type: functional; details: time 15 day
Summary of the method: (§2)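 BALB/c mice given a low-dose aerosol infection with M. tuberculosis Erdman pFCA-LuxAB. Dosing ran once daily for 12 consecutive days from day 7 post-infection: 10 mg/kg orally or 400 mg/kg, as the line states. Lung bacterial burden (log10 CFU) was compared with untreated control, six mice per group.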

[2] = (§3) Prodrug conversion in female BALB/c mouse plasma infected with Mycobacterium tuberculosis Erdman harboring pFCA-LuxAB plasmid assessed as 2-(5-chloropyridin-2-yl)-N-((2R,4R,4aS,5aR,6S,7S,8R,9S,9aR,10aS)-4a,7,9-trihydroxy-2-methyl-6,8-bis(methylamino)decahydro-2H-benzo[b]pyrano[2,3-e][1,4]dioxin-4-yl)acetamide formation at 400 mg/kg, SC measured after 15 mins; assay type: ADME, organism-based; details: in vivo, 0.25 h
Summary of the method: (§4)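 Plasma was sampled from infected BALB/c mice in the acute efficacy study 15 min and 8 h after a 400 mg/kg dose. Parent drug and prodrug levels were each quantified in the prodrug-treated and parent-treated groups.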

[3] = Drug uptake in female BALB/c mouse plasma infected with Mycobacterium tuberculosis Erdman harboring pFCA-LuxAB plasmid at 400 mg/kg, SC measured after 15 mins; assay type: ADME, organism-based; details: in vivo, 0.25 h; summary of the method: as §4
[4] = as §3, with “8 hrs” for “15 mins”; assay type: ADME, organism-based; details: in vivo; summary of the method: as §4
[5] = Drug uptake in female BALB/c mouse plasma infected with Mycobacterium tuberculosis Erdman harboring pFCA-LuxAB plasmid at 400 mg/kg, SC measured after 8 hrs; assay type: ADME, organism-based; details: in vivo; summary of the method: as §4
[6] = test system: Mycobacterium tuberculosis; experiment: as §1, with “10” for “400”, “po” for “SC”; assay type: functional; details: time 15 day; summary of the method: as §2

| SMILES | log(activity) [1] | Drug metabolism [2] | Drug uptake [3] | Drug metabolism [4] | Drug uptake [5] | log(activity) [6] |
| --- | --- | --- | --- | --- | --- | --- |
| CN[C@@H]1[C@H](O)[C@H](NC)[C@H]2O[C@]3(O)[C@H](O[C@@H]2[C@H]1O)O[C@H](C)C[C@H]3NC(=O)Cc1ccc(OP(=O)(O)O)cn1 | 1.11 | metabolite_detected | Active | metabolite_detected |  |  |
| CN[C@@H]1[C@H](O)[C@H](NC)[C@H]2O[C@]3(O)[C@H](O[C@@H]2[C@H]1O)O[C@H](C)C[C@H]3NC(=O)Cc1ccc(O)cn1 | 1.13 |  | Active |  | Active |  |
| CO[C@H]1/C=C/O[C@@]2(C)Oc3c(C)c(O)c4c(O)c(c(/C=N/N5CCN(C)CC5)c(O)c4c3C2=O)NC(=O)/C(C)=C\C=C\[C@H](C)[C@H](O)[C@@H](C)[C@@H](O)[C@@H](C)[C@H](OC(C)=O)[C@@H]1C [RIFAMPIN] |  |  |  |  |  | 1.21 |
